Laboratory results published in ChEMBL document CHEMBL4251664, “Biocompatible Boron-Containing Prodrugs of Belinostat for the Potential Treatment of Solid Tumors” (ACS Med Chem Lett, 2018).

How the values were obtained:
[1] = Drug uptake in tumor of ovariectomized nu/nu mouse implanted with human MCF7 cells assessed as (E)-4-((3-(3-(N-phenylsulfamoyl)phenyl)acrylamidooxy)methyl)phenylboronic acid level at 10 mg/kg, sc administered once daily for 22 days measured post last dose by HPLC-MS/MS analysis; assay type: ADME, organism-based, Neoplasm; settings: in vivo, 528 h
Outline: (§1)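 After 22 days of 10 mg/kg/day subcutaneous dosing in MCF-7 xenograft mice, animals were sacrificed. Tumours were excised, homogenized and extracted, then analysed by HPLC–MS/MS for belinostat and the free boronic acid. Results are expressed as ng/g tissue.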

HeLa [2] = experiment: Prodrug conversion in human HeLa cells assessed as belinostat level after 4 days by UHPLC-MS/MS analysis; assay type: ADME, cell-based; settings: 96 h
Outline: (§2)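 MDA-MB-231 or HeLa cells were incubated with the pinacol boronate prodrug, and culture medium was sampled daily from day 1 to day 6. The prodrug, boronic acid forms and belinostat were separated, identified and quantified by HPLC coupled to an Orbitrap mass spectrometer. Results are in ng/mL as mean ± SEM of triplicate experiments.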

HeLa [3] = experiment: Prodrug conversion in human HeLa cells assessed as (E)-4-((3-(3-(N-phenylsulfamoyl)phenyl)acrylamidooxy)methyl)phenylboronic acid level after 3 days by UHPLC-MS/MS analysis; assay type: ADME, cell-based; settings: 72 h; outline: as §2
MDA-MB-231 [4] = experiment: Prodrug conversion in human MDA-MB-231 cells assessed as (E)-4-((3-(3-(N-phenylsulfamoyl)phenyl)acrylamidooxy)methyl)phenylboronic acid level after 2 days by UHPLC-MS/MS analysis; assay type: ADME, cell-based; settings: mda-mb-231, 48 h; outline: as §2
MDA-MB-231 [5] = experiment: Prodrug conversion in human MDA-MB-231 cells assessed as belinostat level after 1 day by UHPLC-MS/MS analysis; assay type: ADME, cell-based; settings: mda-mb-231, 24 h; outline: as §2
Mus musculus = experiment: Toxicity in ovariectomized nu/nu mouse implanted with human MCF7 cells assessed as effect on body weight at 10 mg/kg, sc administered once daily for 22 days; assay type: organism-based; settings: in vivo, 528 h
Outline: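 MCF-7 xenograft in mice, dosed 10 mg/kg/day by subcutaneous injection alongside a vehicle group. Treatment ran 22 days. Body weights were compared with the vehicle group, and tumour volume was measured over the same period. At the end, mice were sacrificed and tumours removed.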

MDA-MB-231 [6] = experiment: Prodrug conversion in human MDA-MB-231 cells assessed as belinostat level after 4 days by UHPLC-MS/MS analysis; assay type: ADME, cell-based; settings: mda-mb-231, 96 h; outline: as §2
MDA-MB-231 [7] = experiment: Prodrug conversion in human MDA-MB-231 cells assessed as belinostat level after 2 days by UHPLC-MS/MS analysis; assay type: ADME, cell-based; settings: mda-mb-231, 48 h; outline: as §2
MDA-MB-231 [8] = experiment: Prodrug conversion in human MDA-MB-231 cells assessed as (E)-4-((3-(3-(N-phenylsulfamoyl)phenyl)acrylamidooxy)methyl)phenylboronic acid level after 5 days by UHPLC-MS/MS analysis; assay type: ADME, cell-based; settings: mda-mb-231, 120 h; outline: as §2
[9] = Drug uptake in tumor of ovariectomized nu/nu mouse implanted with human MCF7 cells assessed as belinostat level at 10 mg/kg, sc administered once daily for 22 days measured post last dose by HPLC-MS/MS analysis; assay type: ADME, organism-based, Neoplasm; settings: in vivo, 528 h; outline: as §1
MCF-10A = experiment: Cytotoxicity against human MCF10A cells assessed as reduction in cell proliferation at 10 uM after 72 hrs by resazurin dye based fluorescence assay
HeLa [10] = experiment: Antiproliferative activity against human HeLa cells after 72 hrs by resazurin dye based fluorescence assay; assay type: functional, cell-based
A549 = experiment: Antiproliferative activity against human A549 cells after 72 hrs by resazurin dye based fluorescence assay; assay type: functional, cell-based; settings: A549, 72 h
HeLa [11] = experiment: Prodrug conversion in human HeLa cells assessed as belinostat level after 1 day by UHPLC-MS/MS analysis; assay type: ADME, cell-based; settings: 24 h; outline: as §2
Histone deacetylase = experiment: Inhibition of HDAC in human cell lysates using fluoro-substrate peptide/fluoro-deacetylated peptide as substrate incubated for 20 mins measured at 1 to 2 mins interval for 30 to 60 mins by fluorescence assay; assay type: protein assay
HeLa [12] = experiment: Prodrug conversion in human HeLa cells assessed as (E)-4-((3-(3-(N-phenylsulfamoyl)phenyl)acrylamidooxy)methyl)phenylboronic acid level after 5 days by UHPLC-MS/MS analysis; assay type: ADME, cell-based; settings: 120 h; outline: as §2
MDA-MB-231 [13] = experiment: Prodrug conversion in human MDA-MB-231 cells assessed as (E)-4-((3-(3-(N-phenylsulfamoyl)phenyl)acrylamidooxy)methyl)phenylboronic acid level after 6 days by UHPLC-MS/MS analysis; assay type: ADME, cell-based; settings: mda-mb-231, 144 h; outline: as §2
MCF7 [14] = experiment: Antitumor activity against human MCF7 cells implanted in ovariectomized nu/nu mouse assessed as tumor volume at 10 mg/kg, sc administered once daily for 22 days measured on day 12 during compound dosing (reference value: 869 +/- 173 mm3); assay type: functional
HeLa [15] = experiment: Prodrug conversion in human HeLa cells assessed as belinostat level after 3 days by UHPLC-MS/MS analysis; assay type: ADME, cell-based; settings: 72 h; outline: as §2
SK-MEL-28 = experiment: Antiproliferative activity against human SK-MEL-28 cells after 72 hrs by resazurin dye based fluorescence assay; assay type: functional, cell-based; settings: SK-MEL-28, 72 h
HeLa [16] = experiment: Prodrug conversion in human HeLa cells assessed as (E)-4-((3-(3-(N-phenylsulfamoyl)phenyl)acrylamidooxy)methyl)phenylboronic acid level after 1 day by UHPLC-MS/MS analysis; assay type: ADME, cell-based; settings: 24 h; outline: as §2
MDA-MB-231 [17] = experiment: Prodrug conversion in human MDA-MB-231 cells assessed as (E)-4-((3-(3-(N-phenylsulfamoyl)phenyl)acrylamidooxy)methyl)phenylboronic acid level after 4 days by UHPLC-MS/MS analysis; assay type: ADME, cell-based; settings: mda-mb-231, 96 h; outline: as §2
MCF7 [18] = experiment: Antitumor activity against human MCF7 cells implanted in ovariectomized nu/nu mouse assessed as tumor volume at 10 mg/kg, sc administered once daily for 22 days measured post last dose relative to control; assay type: functional
HeLa [19] = experiment: Prodrug conversion in human HeLa cells assessed as (E)-4-((3-(3-(N-phenylsulfamoyl)phenyl)acrylamidooxy)methyl)phenylboronic acid level after 4 days by UHPLC-MS/MS analysis; assay type: ADME, cell-based; settings: 96 h; outline: as §2
MDA-MB-231 [20] = experiment: Prodrug conversion in human MDA-MB-231 cells assessed as belinostat level after 5 days by UHPLC-MS/MS analysis; assay type: ADME, cell-based; settings: mda-mb-231, 120 h; outline: as §2

Drug uptake [1]: 51 ng/g
Drug metabolism (HeLa [2]): 7.8 ng/mL
Drug metabolism (HeLa [3]): 144.9 ng/mL
Drug metabolism (MDA-MB-231 [4]): 268.5 ng/mL
Drug metabolism (MDA-MB-231 [5]): 30.7 ng/mL
Drug metabolism (MDA-MB-231 [6]): 19.8 ng/mL
Drug metabolism (MDA-MB-231 [7]): 27.7 ng/mL
Drug metabolism (MDA-MB-231 [8]): 145.8 ng/mL
Drug uptake [9]: 57 ng/g
IC50 (HeLa [10]): 273 nM
IC50 (A549): 453 nM
Drug metabolism (HeLa [11]): 8.4 ng/mL
EC50 (Histone deacetylase): 350 nM
Drug metabolism (HeLa [12]): 82.7 ng/mL
Drug metabolism (MDA-MB-231 [13]): 130.9 ng/mL
Drug metabolism (HeLa [15]): 13.4 ng/mL
IC50 (SK-MEL-28): 678 nM
Drug metabolism (HeLa [16]): 282.7 ng/mL
Drug metabolism (MDA-MB-231 [17]): 171.8 ng/mL
Drug metabolism (HeLa [19]): 107 ng/mL
Drug metabolism (MDA-MB-231 [20]): 28.5 ng/mL
Structure (SMILES): CC1(C)OB(c2ccc(CONC(=O)/C=C/c3cccc(S(=O)(=O)Nc4ccccc4)c3)cc2)OC1(C)C
Activity (Mus musculus): Non-Toxic
Activity (MCF-10A): Non-Toxic
Activity (MCF7 [14]): 153 mm3
T/C (MCF7 [18]): 14.6%
